This note sets out measurements from ChEMBL document CHEMBL1138363, “N,N'-dihydroxyamidines: a new prodrug principle to improve the oral bioavailability of amidines” (J Med Chem, 2007).

What all share (settings): in vivo
The nature of data set [1]: Oral bioavailability in pig. It is filed as ADME, organism-based, Sus scrofa. In outline: (§1)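 Prodrug given orally to three pigs at 10 mg/kg body weight. Heparinized blood samples were centrifuged at 1500g for 10 min at 4 °C, stored at -80 °C and worked up by solid-phase extraction. Some samples were pretreated with β-glucuronidase/sulfatase. Benzamidine and benzamidoxime were measured in plasma by HPLC. Pharmacokinetic parameters were estimated for each pig from the plasma concentration-time curves.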

A short description of data set [2]: Half life in po dosed pig. It is filed as ADME, organism-based, Sus scrofa. In outline:
as §1

Data set [3] can be described thus: Cmax in po dosed pig. It is filed as ADME, organism-based, Sus scrofa. Details: route oral. In outline: as §1
Data set [4] has as its system Sus scrofa. Nature of the data set: AUC in po dosed pig. It is filed as ADME, organism-based, Plasma. A digest of the protocol: as §1
Data set [5] has as its system Sus scrofa. Nature of the data set: Clearance in po dosed pig. The format is ADME, organism-based. A digest of the protocol:
as §1

Data set [6] deals with Sus scrofa. In words: Plasma concentration in pig at 10 mg/kg, po. The format is ADME, organism-based. On the set-up: dose 10 mg/kg, route oral. In outline:
as §1

Data set [7] in a line: Tmax in po dosed pig. It is filed as ADME, organism-based, Sus scrofa. In outline: as §1
For data set [8], the system named is Sus scrofa. Nature of the data set: Volume of distribution in po dosed pig. The format is ADME, organism-based. In outline: as §1
The nature of data set [9]: Mean resident time in po dosed pig. It is filed as ADME, organism-based, Sus scrofa. A digest of the protocol: as §1

With `N=C(N)c1ccccc1` [BENZAMIDINE], the bioavailability – broadly, the share of a dose that reaches the circulation, judged against a reference dose that is usually intravenous – in data set [1] worked out at 91%. Also, the half-life (usually the time in which the quantity being followed falls by half) in data set [2] amounted to 222 min. In addition, the Cmax (as a rule, the maximum level reached in the sampled fluid or tissue) in data set [3] worked out at 13.7 µM. Besides, the AUC (usually the area under the concentration-time curve, a measure of exposure) in data set [4] amounted to 98.7 µM·h. The molecule further came in with a CL in data set [5] of 0.3 dL/min/kg. In addition, in data set [6], the concentration stood at 13.7 µM. Moreover, the Tmax (in general, the time at which the peak concentration occurs) in [7] was 2 h. In addition, in data set [8], the Vd stood at 79.1 dL/kg. The MRT – broadly, the average time that molecules of a dose stay in the body – in [9] was 6.16 h.

`NC(=NO)c1ccccc1` [BENZAMIDOXIME] showed a concentration in data set [6] of 0.4 µM.
